The target in experiment [1] is T1, Amine oxidase [flavin-containing] B (Homo sapiens, UniProt P27338).
T1 sequence (P27338 whole entry): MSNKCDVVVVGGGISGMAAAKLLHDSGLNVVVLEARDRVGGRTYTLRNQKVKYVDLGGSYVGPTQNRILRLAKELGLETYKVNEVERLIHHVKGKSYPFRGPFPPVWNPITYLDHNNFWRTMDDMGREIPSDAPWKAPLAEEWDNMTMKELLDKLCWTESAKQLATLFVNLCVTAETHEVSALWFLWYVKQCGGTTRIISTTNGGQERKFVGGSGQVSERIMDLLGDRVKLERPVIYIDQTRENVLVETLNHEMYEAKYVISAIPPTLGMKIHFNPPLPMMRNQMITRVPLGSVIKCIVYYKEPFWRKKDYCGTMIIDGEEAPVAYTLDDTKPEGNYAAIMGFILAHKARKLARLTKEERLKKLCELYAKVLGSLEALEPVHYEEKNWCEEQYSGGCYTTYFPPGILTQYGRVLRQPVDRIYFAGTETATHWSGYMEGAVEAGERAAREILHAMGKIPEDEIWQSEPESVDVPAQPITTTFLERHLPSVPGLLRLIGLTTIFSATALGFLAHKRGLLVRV
The experiment is described as follows: Inhibition of recombinant human MAO-B at 10 uM using kynuramine as substrate after 30 mins by fluorescence assay relative to control. The note with it: 0.5 h. Put shortly:
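Recombinant human MAO-A or MAO-B, kynuramine substrate (45 µM for MAO-A, 30 µM for MAO-B), in 100 mM potassium phosphate pH 7.40 with 20.2 mM KCl and under 4% DMSO. Enzyme (7.5 µg/mL) starts the reaction; 30 min at 37 °C. Stopped with NaOH plus water, centrifuged, supernatant fluorescence read at ex 310/em 400 nm. Percent inhibition at 10 µM.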

Experiment [2] concerns the target Acetylcholinesterase (Electrophorus electricus, UniProt O42275). Description: Inhibition of Electrophorus electricus AChE using acetylthiocholine iodide as substrate measured after 15 mins by Ellman's method.
The nature of experiment [3]: Antioxidant activity assessed as trolox equivalents of AAPH radical scavenging activity at 5 uM preincubated for 15 mins followed by AAPH addition measured every min for 90 mins by ORAC-FL assay. Type of experiment: functional. Put shortly: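 ORAC-FL in 75 mM phosphate buffer pH 7.4, 200 µL final. Sample plus fluorescein (150 nM final) pre-incubated 15 min at 37 °C, then AAPH added (12 mM final). Fluorescence read every minute for 90 min, ex 485/em 535 nm, normalized to FL+AAPH blank. Trolox standard 1-8 µM final; values given as µM Trolox equivalent per µM compound. Duplicate wells, at least three independent assays.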

Experiment [4] deals with Amyloid-beta precursor protein (Homo sapiens) (UniProt P05067). The experiment is described as follows: Inhibition of self-induced aggregation of amyloid beta (1 to 42) (unknown origin) at 25 uM after 24 hrs by thioflavin T fluorescence-based fluorometric method relative to control. In a few lines: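 Aβ1-42 pretreated in HFIP 24 h at room temperature, dried, redissolved in DMSO. Peptide (25 µM final) incubated with compound (25 µM final) in 50 mM phosphate pH 7.4 for 24 h at 37 °C. ThT (5 µM) added in 50 mM glycine-NaOH pH 8.5; fluorescence read at ex 446/em 490 nm. Inhibition = (1 − IFi/IFc)×100 after background subtraction, triplicate.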

Experiment [5] has as its target T2, Amine oxidase [flavin-containing] A (Homo sapiens, UniProt P21397).
T2 sequence (P21397 whole entry): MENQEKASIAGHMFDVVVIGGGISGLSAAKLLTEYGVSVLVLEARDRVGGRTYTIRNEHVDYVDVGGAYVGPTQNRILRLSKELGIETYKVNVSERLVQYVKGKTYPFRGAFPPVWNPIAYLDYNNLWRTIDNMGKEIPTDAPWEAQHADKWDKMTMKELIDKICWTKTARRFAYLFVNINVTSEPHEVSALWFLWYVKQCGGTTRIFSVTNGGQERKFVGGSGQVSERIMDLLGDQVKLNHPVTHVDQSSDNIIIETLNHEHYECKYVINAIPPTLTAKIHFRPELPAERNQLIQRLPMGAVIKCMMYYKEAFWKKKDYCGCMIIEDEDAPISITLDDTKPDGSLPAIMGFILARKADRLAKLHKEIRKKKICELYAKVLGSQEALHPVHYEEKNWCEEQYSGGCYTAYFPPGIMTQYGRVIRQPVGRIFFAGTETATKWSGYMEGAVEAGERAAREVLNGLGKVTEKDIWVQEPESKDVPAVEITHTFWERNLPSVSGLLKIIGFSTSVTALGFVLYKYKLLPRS
Description: Inhibition of recombinant human MAO-A using kynuramine as substrate after 30 mins by fluorescence assay.

The species entered for experiment [6] is Rattus norvegicus. Description: Inhibition of rat serum BuChE using butyrylthiocholine iodide as substrate measured at 50 uM after 15 mins by Ellman's method relative to control. Put shortly: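 Rat serum (25%) as enzyme source; modified Ellman method in […] pH 7.4 with 1 mmol/L butyrylthiocholine iodide and 0.2% DTNB; 37 °C for 15 min, absorbance at 405 nm. Percent inhibition at 50 µM test compound, each concentration in triplicate.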
Background: Ellman's reagent forms a yellow product with free thiols.

Experiment [7] has as its target T1, Amine oxidase [flavin-containing] B. Description: Inhibition of recombinant human MAO-B using kynuramine as substrate after 30 mins by fluorescence assay.
The species entered for experiment [8] is Homo sapiens. Description: Selectivity index, ratio of IC50 for recombinant human MAO-A to IC50 for recombinant human MAO-B. Put shortly:
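Ratio of IC50s, each from a sigmoidal curve of initial kynuramine oxidation rate versus log inhibitor concentration. Curves used six concentrations within 0-100 µM, spanning at least three orders of magnitude. IC50s determined in triplicate.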

Broadly, the inhibition is the change of the read-out against control, counted positive when it falls. For orientation: IC50 means the concentration that gives 50% inhibition.

Chain of Amyloid-beta precursor protein (Homo sapiens) (P05067 whole entry): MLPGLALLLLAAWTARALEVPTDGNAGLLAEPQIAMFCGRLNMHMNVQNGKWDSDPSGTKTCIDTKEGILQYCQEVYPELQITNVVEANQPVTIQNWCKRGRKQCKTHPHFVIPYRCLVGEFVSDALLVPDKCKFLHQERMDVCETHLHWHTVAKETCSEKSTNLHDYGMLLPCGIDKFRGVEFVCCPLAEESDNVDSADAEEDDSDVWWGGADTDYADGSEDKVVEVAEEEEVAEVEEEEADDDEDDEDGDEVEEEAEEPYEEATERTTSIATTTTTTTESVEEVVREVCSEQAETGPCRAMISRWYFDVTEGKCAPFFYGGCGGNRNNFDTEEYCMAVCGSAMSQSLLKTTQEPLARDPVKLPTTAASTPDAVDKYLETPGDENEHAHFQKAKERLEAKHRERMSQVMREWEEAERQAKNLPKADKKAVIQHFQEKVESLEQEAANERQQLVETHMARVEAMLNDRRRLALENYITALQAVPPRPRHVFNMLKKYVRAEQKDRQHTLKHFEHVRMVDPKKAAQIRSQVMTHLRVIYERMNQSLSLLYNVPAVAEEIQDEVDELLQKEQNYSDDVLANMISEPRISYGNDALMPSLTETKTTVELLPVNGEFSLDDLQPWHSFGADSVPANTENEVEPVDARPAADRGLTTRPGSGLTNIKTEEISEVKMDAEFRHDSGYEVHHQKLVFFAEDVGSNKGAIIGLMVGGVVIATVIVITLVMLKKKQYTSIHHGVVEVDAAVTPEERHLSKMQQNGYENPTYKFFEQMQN
Chain of Acetylcholinesterase (O42275 whole entry): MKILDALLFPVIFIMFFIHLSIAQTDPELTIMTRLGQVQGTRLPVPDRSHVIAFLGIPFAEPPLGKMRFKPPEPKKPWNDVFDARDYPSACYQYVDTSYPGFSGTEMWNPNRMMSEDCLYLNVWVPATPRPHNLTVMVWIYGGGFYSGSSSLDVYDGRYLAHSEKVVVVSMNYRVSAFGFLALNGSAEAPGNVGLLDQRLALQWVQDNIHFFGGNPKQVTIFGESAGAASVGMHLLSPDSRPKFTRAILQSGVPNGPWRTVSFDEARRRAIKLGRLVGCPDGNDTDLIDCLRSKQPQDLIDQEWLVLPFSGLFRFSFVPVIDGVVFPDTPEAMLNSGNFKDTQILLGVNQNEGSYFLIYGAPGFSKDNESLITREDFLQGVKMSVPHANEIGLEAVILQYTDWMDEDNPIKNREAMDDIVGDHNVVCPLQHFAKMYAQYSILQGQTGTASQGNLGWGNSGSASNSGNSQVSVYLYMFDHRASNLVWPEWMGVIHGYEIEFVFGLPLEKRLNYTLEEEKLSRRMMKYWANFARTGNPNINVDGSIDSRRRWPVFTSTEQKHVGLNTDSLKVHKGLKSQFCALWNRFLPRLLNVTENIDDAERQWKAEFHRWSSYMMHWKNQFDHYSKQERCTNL

As for `CCN(CCCn1sc2cc(OC)c(OC)cc2c1=O)Cc1ccc(N(C)C)cc1`, the inhibition at 10 µM in experiment [1] was 40.1%. For the same molecule, the 50% inhibitory concentration (IC50) in experiment [2] was found to be 12.9 µM; in experiment [5], 11.3 µM. Moreover, the Activity in experiment [3] was 0.58 equiv. Also, the inhibition was determined as 13.4% in experiment [4] and 9.6% in experiment [6].
As to `CCN(CCCCn1sc2cc(OC)c(OC)cc2c1=O)Cc1ccccc1OC`, the IC50 is 4.99 µM in experiment [2], 19.4 µM in experiment [7] and 9.6 µM in experiment [5]. In experiment [3], the Activity was 0.3 equiv. The inhibition in experiment [4] stood at 21.1%; in experiment [6], 36.4%. Also, the Ratio IC50 in experiment [8] stood at 0.49.
Take `COc1ccccc1CN(C)CCCn1sc2cc(OC)c(OC)cc2c1=O`: the inhibition at 10 µM in experiment [1] was 48.6%. For the same molecule, the half-maximal inhibitory concentration (IC50) in experiment [2] came to 12 µM; in experiment [5], 9.4 µM. Also, in experiment [3], the Activity amounted to 0.83 equiv. The inhibition in experiment [4] came out at 21.8%; in experiment [6], 10.8%.
As to `CCN(CCCCCCn1sc2cc(OC)c(OC)cc2c1=O)Cc1ccccc1N(C)C`, the IC50 in experiment [2] came to 0.56 µM; in experiment [7] it was 19.6 µM; in experiment [5], 3.4 µM. In experiment [3], the Activity was 0.35 equiv. Also, the inhibition in experiment [4] stood at 31.2%; in experiment [6], 46.8%. Further, in experiment [8], the Ratio IC50 is 0.17.
For the molecule `CCN(CCCn1sc2cc(OC)c(OC)cc2c1=O)Cc1ccccc1`, in experiment [1], the inhibition at 10 µM was found to be 46.3%. The IC50 in experiment [2] was 6.65 µM; in experiment [5], 9.9 µM. Moreover, the Activity in experiment [3] is 0.84 equiv. Further, the inhibition in experiment [4] worked out at 19.6%; in experiment [6], 12.3%.
As to `CCN(CCCn1sc2cc(OC)c(OC)cc2c1=O)Cc1ccccc1N(C)C`, in experiment [1], the inhibition at 10 µM was determined as 45.4%. The half-inhibitory concentration (IC50) was determined as 9.7 µM in experiment [2] and 16.6 µM in experiment [5]. Further, the Activity in experiment [3] stood at 0.22 equiv. Also, the inhibition in experiment [4] is 19.8%; in experiment [6], 27.9%.
As to `CCN(CCCCn1sc2cc(OC)c(OC)cc2c1=O)Cc1ccccc1`, the IC50 in experiment [2] turned out to be 0.8 µM; in experiment [7], 20.1 µM; in experiment [5], 19.9 µM. Further, the Activity in experiment [3] worked out at 0.53 equiv. In addition, the inhibition is 9.4% in experiment [4] and 21.8% in experiment [6]. Further, the Ratio IC50 in experiment [8] worked out at 0.99.
As to `COc1cc2s[nH]c(=O)c2cc1OC`, the inhibition at 10 µM in experiment [1] amounted to 14%. Moreover, the IC50 amounted to 34.9 µM in experiment [2] and 21 µM in experiment [5]. Besides, the Activity in experiment [3] turned out to be 0.29 equiv. In addition, the figures for the inhibition in experiment [4] and in experiment [6] were 12.2% and 10.3%, respectively.
For `COc1ccccc1CN(C)CCCCn1sc2cc(OC)c(OC)cc2c1=O`, the half-maximal inhibitory concentration (IC50) was found to be 5.9 µM in experiment [2], 19.2 µM in experiment [7] and 7.1 µM in experiment [5]. The Activity in experiment [3] amounted to 0.39 equiv. In addition, the inhibition in experiment [4] was found to be 11.7%; in experiment [6], 25.5%. The Ratio IC50 in experiment [8] turned out to be 0.37.
Turning to `CCN(CCCCCCn1sc2cc(OC)c(OC)cc2c1=O)Cc1ccc(N(C)C)cc1`, the IC50 was 6.5 µM in experiment [2], 12.4 µM in experiment [7] and 7.1 µM in experiment [5]. The Activity in experiment [3] was determined as 1.92 equiv. For the same molecule, the inhibition in experiment [4] came out at 33.4%; in experiment [6], 22.7%. In experiment [8], the Ratio IC50 worked out at 0.57.
Consider `COc1cc2sn(CCCN(C)Cc3ccccc3)c(=O)c2cc1OC`, for which, in experiment [1], the inhibition at 10 µM amounted to 44.4%. In addition, the IC50 in experiment [2] came out at 7.5 µM; in experiment [5] it was 6.9 µM. The Activity in experiment [3] worked out at 0.91 equiv. The inhibition in experiment [4] is 7.6%; in experiment [6], 11.5%.
Consider `CCN(CCCCn1sc2cc(OC)c(OC)cc2c1=O)Cc1ccccc1N(C)C`, for which the inhibition at 10 µM in experiment [1] amounted to 46.5%. For the same molecule, the 50% inhibitory concentration (IC50) was 7.1 µM in experiment [2] and 9.9 µM in experiment [5]. In addition, the Activity in experiment [3] is 0.34 equiv. Further, the results for the inhibition in experiment [4] and in experiment [6] were 11.7% and 32.6%, respectively.
For the molecule `CCN(CCCn1sc2cc(OC)c(OC)cc2c1=O)Cc1ccccc1OC`, the inhibition at 10 µM in experiment [1] was determined as 37%. The results for the concentration for half-maximal inhibition (IC50) in experiment [2] and in experiment [5] were 8.3 µM and 15.5 µM, respectively. Further, the Activity in experiment [3] was determined as 0.82 equiv. The inhibition was 12.4% in experiment [4] and 18.9% in experiment [6].

The values above are taken from ChEMBL document CHEMBL4219111, “Multifunctional 5,6-dimethoxybenzo[d]isothiazol-3(2H)-one-N-alkylbenzylamine derivatives with acetylcholinesterase, monoamine oxidases and β-amyloid aggregation inhibitory activities as potential agents against Alzheimer's disease” (Bioorg Med Chem, 2018).
